For experiment [1], the target named is D(2) dopamine receptor (Homo sapiens) (UniProt P14416). Nature of the experiment: Inhibition of [3H]raclopride binding to Dopamine receptor D2A in human.
Experiment [2] deals with T1, 5-hydroxytryptamine receptor 1A (Rattus norvegicus, UniProt P19327).
T1 sequence (P19327 whole entry): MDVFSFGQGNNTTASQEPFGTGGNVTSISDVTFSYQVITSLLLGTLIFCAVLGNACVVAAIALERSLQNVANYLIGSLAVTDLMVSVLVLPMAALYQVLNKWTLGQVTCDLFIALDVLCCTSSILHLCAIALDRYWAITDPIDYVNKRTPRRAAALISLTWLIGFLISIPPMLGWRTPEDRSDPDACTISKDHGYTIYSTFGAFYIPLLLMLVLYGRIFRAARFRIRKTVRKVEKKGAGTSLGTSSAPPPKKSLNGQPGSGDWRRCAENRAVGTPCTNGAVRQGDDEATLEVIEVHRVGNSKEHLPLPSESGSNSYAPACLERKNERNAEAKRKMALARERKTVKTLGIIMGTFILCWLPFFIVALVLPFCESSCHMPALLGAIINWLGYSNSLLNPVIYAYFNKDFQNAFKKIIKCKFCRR
Put plainly: Inhibition of [3H]8-OH-DPAT binding to rat 5-hydroxytryptamine 1A receptor. The essentials: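 Radioligand [3H]-8-OH-DPAT; receptor source either CHO cells expressing human 5-HT1A or rat hippocampal cells.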

Experiment [3] concerns the target 5-hydroxytryptamine receptor 7 (Rattus norvegicus, UniProt P32305). Put plainly: Inhibition of [3H]-5-HT binding to rat 5-hydroxytryptamine 7 receptor. The essentials:
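Rat 5-HT7 receptor expressed in CHO or Sf9 cells; [3H]-5-HT radioligand displacement.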

The target of experiment [4] is 5-hydroxytryptamine receptor 7 (Rattus norvegicus) (UniProt P32305). Nature of the experiment: Stimulation of cAMP production in CHO cells expressing rat 5-hydroxytryptamine 7 receptor. Format: functional, cell-based. A digest of the protocol:
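cAMP production in CHO cells expressing rat 5-HT7 receptor. Efficacy is expressed as percent of the 5-HT-stimulated production.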

The species named for another experiment is Rattus norvegicus. Put plainly: Inhibition of 3[H]8-OH--DPAT and [3H]5-HT binding to 5-hydroxytryptamine 1A receptor and 5-hydroxytryptamine 7 receptor in rat. A digest of the protocol:
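Displacement binding with [3H]-8-OH-DPAT at 5-HT1A in rat hippocampal cells, and with [3H]-5-HT at rat 5-HT7 expressed in CHO or Sf9 cells.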

Experiment [5] deals with 5-hydroxytryptamine receptor 7 (Rattus norvegicus) (UniProt P32305). Nature of the experiment: Stimulation of cAMP production in CHO cells expressing rat 5-hydroxytryptamine 7 receptor; Antagonist. Format: functional, cell-based. Particulars: filed as antagonist. The essentials: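 Functional assay in CHO cells expressing rat 5-HT7 receptor, read as cAMP production. Efficacy is expressed as % of the cAMP production stimulated by 5-HT.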
In general terms: Cyclic AMP is a second messenger, typically raised through Gs and lowered through Gi signalling.

Sequence of D(2) dopamine receptor (Homo sapiens) (P14416 whole entry, looked up): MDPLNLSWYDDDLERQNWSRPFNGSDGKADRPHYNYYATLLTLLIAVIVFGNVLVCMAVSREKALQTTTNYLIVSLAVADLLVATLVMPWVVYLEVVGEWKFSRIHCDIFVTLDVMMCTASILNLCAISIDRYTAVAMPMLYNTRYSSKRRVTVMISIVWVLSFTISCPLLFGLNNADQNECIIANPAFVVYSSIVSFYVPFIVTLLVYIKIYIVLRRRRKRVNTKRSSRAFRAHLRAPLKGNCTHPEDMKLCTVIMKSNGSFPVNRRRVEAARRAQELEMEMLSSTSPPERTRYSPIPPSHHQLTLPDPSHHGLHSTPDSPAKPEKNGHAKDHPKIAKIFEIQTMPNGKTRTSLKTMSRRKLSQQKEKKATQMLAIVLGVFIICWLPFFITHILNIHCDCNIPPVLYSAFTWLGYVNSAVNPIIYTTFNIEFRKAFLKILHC
Sequence of 5-hydroxytryptamine receptor 7 (Rattus norvegicus) (P32305 whole entry): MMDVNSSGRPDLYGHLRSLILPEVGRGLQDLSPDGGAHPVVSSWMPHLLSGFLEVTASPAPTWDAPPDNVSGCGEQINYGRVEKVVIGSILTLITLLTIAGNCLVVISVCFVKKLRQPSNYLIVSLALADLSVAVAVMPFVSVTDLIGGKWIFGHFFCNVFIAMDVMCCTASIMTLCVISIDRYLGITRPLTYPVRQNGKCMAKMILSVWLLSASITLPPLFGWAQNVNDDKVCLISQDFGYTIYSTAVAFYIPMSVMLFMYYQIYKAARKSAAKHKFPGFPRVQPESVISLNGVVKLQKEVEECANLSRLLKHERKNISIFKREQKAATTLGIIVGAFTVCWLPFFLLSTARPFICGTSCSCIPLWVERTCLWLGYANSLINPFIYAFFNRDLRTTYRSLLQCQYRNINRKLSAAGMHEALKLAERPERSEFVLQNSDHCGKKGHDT
Sequence of 5-hydroxytryptamine receptor 7 (P32305 whole entry): as above

Consider `CCCN(CCC)[C@H]1COc2c(cccc2-c2ccccc2OC)C1`, for which the Ki amounted to 512 nM in experiment [1], 10.3 nM in experiment [2] and 2.7 nM in experiment [3]. Moreover, in experiment [4], the Efficacy was found to be 100%. For the same compound, in the experiment listed under Rattus norvegicus, the Ratio was determined as 3.8.
Take `COc1cccc(OC)c1-c1cccc2c1OC[C@H](N(C)C)C2`: the Ki was > 1000 nM in experiment [2] and 5.29 nM in experiment [3]. The same compound displayed an Efficacy in experiment [4] of 28%. Moreover, in the experiment filed under Rattus norvegicus, the Ratio is > 189.
For the compound `O=S(=O)(c1ccc2c(c1)CC=C2)N1CCC[C@@H]1CCN1CCC(Oc2ccc(Cl)cc2)CC1`, the Ki in experiment [2] was 562 nM; in experiment [3], 1.99 nM. Further, the Efficacy entry in experiment [5] was “Antagonist”. Moreover, the Ratio in the experiment listed under Rattus norvegicus came out at 282.
Regarding `CCCN(CCC)[C@H]1CCc2c(cccc2-c2ccc(OC)cc2)C1`, the Ki was 1.49 nM in experiment [2] and 12.4 nM in experiment [3]. The Ratio in the experiment filed under Rattus norvegicus is 0.12.
As for `CCCN(CCC)[C@H]1CCc2c(cccc2-c2ccccc2OC)C1`, the Ki in experiment [2] was 11.7 nM; in experiment [3], 1.73 nM. Besides, in experiment [4], the Efficacy worked out at 100%. In the experiment listed under Rattus norvegicus, the Ratio amounted to 6.8.
Take `CCCN(CCC)[C@@H]1COc2c(cccc2-c2ccccc2OC)C1`: the values for the Ki in experiment [1], in experiment [2] and in experiment [3] were 2110 nM, 680 nM and 364 nM, respectively. Also, in the experiment listed under Rattus norvegicus, the Ratio came to 1.9.
Turning to `O=C1c2ccccc2CCCN1CCN1CCC(n2c(O)nc3cc(F)ccc32)CC1`, the Efficacy result in experiment [5] is “Antagonist”.
Turning to `COc1cccc(OC)c1-c1cccc2c1CC[C@H](N)C2`, the Ki is > 1000 nM in experiment [2] and 78.7 nM in experiment [3]. Besides, the Ratio in the experiment listed under Rattus norvegicus is > 12.7.
`CCCN(CCC)[C@H]1COc2c(cccc2-c2ccccc2)C1`: the Ki in experiment [2] was found to be 1.23 nM; in experiment [3], 2.92 nM. This compound returned an Efficacy in experiment [4] of 100%.
As for `CCCN(CCC)[C@H]1CCc2c(cccc2-c2ccccc2)C1`, the inhibition constant (Ki) turned out to be 0.87 nM in experiment [2] and 3.38 nM in experiment [3]. In addition, the Efficacy in experiment [4] came out at 100%. For the same compound, the Ratio in the experiment listed under Rattus norvegicus is 0.26.
For `O=C1c2ccccc2CCCN1CCN1CCC(n2c(=O)[nH]c3cc(F)ccc32)CC1`, the figures for the Ki in experiment [2] and in experiment [3] were 479 nM and 2.24 nM, respectively.
On to `O=C1Nc2cccc3c2C1(CCCCN1CCc2sccc2C1)CCC3` (configuration not stated), for which the Ki in experiment [2] was found to be 513 nM; in experiment [3], 6.46 nM. Moreover, the Efficacy result in experiment [5] was “Antagonist”. The Ratio in the experiment listed under Rattus norvegicus stood at 79.
Regarding `Cc1cccc(C#N)c1-c1cccc2c1-c1cccc3c1[C@@H](C2)N(C)CC3`, the values for the Ki in experiment [1] and in experiment [2] were 498 nM and 142 nM, respectively. Further, in experiment [5], the Efficacy entry is “Antagonist”. Moreover, the Ratio in the experiment listed under Rattus norvegicus was 37.
On to `CCCN(CCC)[C@H]1COc2c(cccc2-c2ccc(OC)cc2)C1`, for which the Ki in experiment [2] came out at 1.31 nM; in experiment [3] it was 12.6 nM. In addition, the Efficacy in experiment [4] amounted to 91%.
As to `CCCN(CCC)[C@H]1COc2c(cccc2-c2c(OC)cccc2OC)C1`, the Ki in experiment [2] worked out at 174 nM; in experiment [3], 6.44 nM. Besides, the Efficacy in experiment [4] was found to be 154%. Moreover, in the experiment filed under Rattus norvegicus, the Ratio is 27.

For orientation: Ki means a measure of affinity in units of concentration, obtained from inhibition or displacement. Higher therefore signals a looser hold on the target.

For the origin of these results see ChEMBL document CHEMBL1138658, “Novel 2-aminotetralin and 3-aminochroman derivatives as selective serotonin 5-HT7 receptor agonists and antagonists” (J Med Chem, 2004).
